The source of these data is ChEMBL document CHEMBL1134392, “Novel p-arylthio cinnamides as antagonists of leukocyte function-associated antigen-1/intracellular adhesion molecule-1 interaction. 2. Mechanism of inhibition and structure-based improvement of pharmaceutical properties” (J Med Chem, 2001).

pIC50, pKd: −log10 of the molar value. In brackets after ≈: the same amount, converted by molar mass. Where only a bound is given, the exact number is not on record here.

Data set [1] deals with T1, Intercellular adhesion molecule (ICAM-1), Integrin alpha-L/beta-2 (Homo sapiens, UniProt P05107+P20701). The data set can be described thus: Inhibition of JY-8 cell adhesion via leukocyte function associated antigen 1 (LFA-1) to ICAM-1, range (120-140). Type of data set: cell-based.
T1 sequence (P20701 whole entry): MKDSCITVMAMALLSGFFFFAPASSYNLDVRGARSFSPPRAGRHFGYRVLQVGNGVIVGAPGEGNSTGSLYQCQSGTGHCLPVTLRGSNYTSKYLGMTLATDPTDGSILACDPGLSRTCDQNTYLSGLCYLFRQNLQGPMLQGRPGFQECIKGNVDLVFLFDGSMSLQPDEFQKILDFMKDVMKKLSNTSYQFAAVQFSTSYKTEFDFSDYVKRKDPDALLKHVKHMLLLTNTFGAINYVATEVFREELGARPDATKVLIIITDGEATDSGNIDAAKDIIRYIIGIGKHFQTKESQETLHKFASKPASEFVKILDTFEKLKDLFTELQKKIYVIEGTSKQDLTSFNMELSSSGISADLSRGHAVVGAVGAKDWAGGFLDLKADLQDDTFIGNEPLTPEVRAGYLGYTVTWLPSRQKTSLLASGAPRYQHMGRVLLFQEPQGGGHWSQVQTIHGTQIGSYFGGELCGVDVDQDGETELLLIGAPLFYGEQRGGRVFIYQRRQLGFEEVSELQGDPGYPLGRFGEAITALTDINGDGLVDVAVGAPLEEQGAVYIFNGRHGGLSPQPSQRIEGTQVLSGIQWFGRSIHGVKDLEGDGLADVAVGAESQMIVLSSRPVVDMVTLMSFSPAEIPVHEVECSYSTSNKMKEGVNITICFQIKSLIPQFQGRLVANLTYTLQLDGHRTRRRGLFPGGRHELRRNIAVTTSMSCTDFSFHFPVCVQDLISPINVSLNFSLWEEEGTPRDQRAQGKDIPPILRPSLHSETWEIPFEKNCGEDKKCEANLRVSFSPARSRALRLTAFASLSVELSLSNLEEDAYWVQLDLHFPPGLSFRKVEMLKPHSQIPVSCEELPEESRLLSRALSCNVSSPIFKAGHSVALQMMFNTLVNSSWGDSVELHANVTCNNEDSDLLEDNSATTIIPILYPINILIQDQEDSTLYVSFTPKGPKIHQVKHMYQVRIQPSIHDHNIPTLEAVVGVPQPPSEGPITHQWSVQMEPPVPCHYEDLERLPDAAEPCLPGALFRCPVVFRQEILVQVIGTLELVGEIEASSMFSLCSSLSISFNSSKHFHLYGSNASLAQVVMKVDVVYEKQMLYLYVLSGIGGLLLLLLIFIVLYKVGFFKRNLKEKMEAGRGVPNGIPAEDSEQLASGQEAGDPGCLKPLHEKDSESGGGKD
T1 sequence (P05362 whole entry, further chain): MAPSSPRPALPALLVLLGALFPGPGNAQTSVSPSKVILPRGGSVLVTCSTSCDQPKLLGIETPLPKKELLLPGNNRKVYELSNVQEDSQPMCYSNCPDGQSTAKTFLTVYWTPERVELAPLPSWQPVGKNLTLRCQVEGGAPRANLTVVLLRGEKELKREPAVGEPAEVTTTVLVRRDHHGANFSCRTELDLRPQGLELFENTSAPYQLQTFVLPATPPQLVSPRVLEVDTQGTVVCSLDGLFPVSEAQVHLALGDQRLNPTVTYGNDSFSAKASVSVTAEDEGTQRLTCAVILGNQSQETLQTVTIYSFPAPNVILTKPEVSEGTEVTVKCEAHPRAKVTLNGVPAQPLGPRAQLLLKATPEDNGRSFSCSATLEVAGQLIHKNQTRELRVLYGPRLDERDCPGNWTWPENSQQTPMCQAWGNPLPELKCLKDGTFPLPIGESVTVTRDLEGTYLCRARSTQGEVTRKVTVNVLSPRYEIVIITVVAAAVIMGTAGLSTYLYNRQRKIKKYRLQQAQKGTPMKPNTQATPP
T1 sequence (P05107 whole entry): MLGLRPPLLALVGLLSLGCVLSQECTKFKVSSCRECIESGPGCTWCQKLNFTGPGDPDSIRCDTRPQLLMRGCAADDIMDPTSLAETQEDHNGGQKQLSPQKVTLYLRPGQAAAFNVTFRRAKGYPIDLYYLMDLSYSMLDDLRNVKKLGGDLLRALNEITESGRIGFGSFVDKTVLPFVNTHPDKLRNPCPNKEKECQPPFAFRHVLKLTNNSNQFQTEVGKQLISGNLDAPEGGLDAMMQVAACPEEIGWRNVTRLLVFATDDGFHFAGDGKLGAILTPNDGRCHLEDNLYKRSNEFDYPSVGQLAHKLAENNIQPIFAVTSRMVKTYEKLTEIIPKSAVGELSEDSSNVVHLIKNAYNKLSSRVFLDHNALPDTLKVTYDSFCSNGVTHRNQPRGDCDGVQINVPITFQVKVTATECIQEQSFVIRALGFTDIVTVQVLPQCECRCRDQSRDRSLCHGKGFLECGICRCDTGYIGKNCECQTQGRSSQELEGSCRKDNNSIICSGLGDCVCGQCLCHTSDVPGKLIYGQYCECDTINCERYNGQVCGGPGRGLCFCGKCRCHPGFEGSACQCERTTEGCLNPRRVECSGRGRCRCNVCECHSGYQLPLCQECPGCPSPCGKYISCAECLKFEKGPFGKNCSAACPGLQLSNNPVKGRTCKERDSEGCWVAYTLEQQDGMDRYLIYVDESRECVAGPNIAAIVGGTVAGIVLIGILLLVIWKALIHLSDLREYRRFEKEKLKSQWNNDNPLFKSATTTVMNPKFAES
Data set [2] concerns the target T1, Intercellular adhesion molecule (ICAM-1), Integrin alpha-L/beta-2. The data set can be described thus: Inhibition of JY-8 cell adhesion via leukocyte function associated antigen 1 (LFA-1) to ICAM-1. Format: cell-based.
Data set [3] is described as follows: Dissociation constant was determined. Format: physicochemical.
Data set [4] concerns the target Integrin alpha-L (Homo sapiens). The data set can be described thus: Binding affinity to leukocyte function associated antigen 1 (LFA-1) I domain by NMR.
The target in data set [5] is T1, Intercellular adhesion molecule (ICAM-1), Integrin alpha-L/beta-2. As to the kind of experiment: Inhibition of JY-8 cell adhesion via leukocyte function associated antigen 1 (LFA-1) to ICAM-1, range (110-140).
The target is the same in data set [6]. The data set can be described thus: Inhibition of JY-8 cell adhesion via leukocyte function associated antigen 1 (LFA-1) to ICAM-1, range (370-470). Format: cell-based.
For data set [7] the target is unchanged. As to the kind of experiment: Inhibition of JY-8 cell adhesion via leukocyte function associated antigen 1 (LFA-1) to ICAM-1, range (90-100). Type of data set: cell-based.
Data set [8] has the same target.
A short description of data set [9]: Pharmacokinetic parameter was evaluated after oral administration of 5 mg/kg; range (4-8). Format: ADME, organism-based. Further details: dose 5 mg/kg, route oral. The settings on record: in vivo.
Data set [10] is described as follows: Mean Cmax in rats after 5 mg/kg oral dose, range (0.4-0.8). Format: ADME, organism-based. The arrangement: dose 5 mg/kg, route oral. Particulars: rat, in vivo.
Data set [11] can be described thus: Half life when administered 5 mg/kg orally; range (4.1-5.5). Type of data set: ADME, organism-based. Further details: dose 5 mg/kg. Particulars: in vivo, po.
Data set [12] in a line: Pharmacokinetic parameter was evaluated which is represented as AUC when administered orally a dose of 5 mg/kg; range (4.2-8.8). Type of data set: ADME, organism-based. The settings on record: in vivo, po. The arrangement: dose 5 mg/kg, route oral.
A short description of data set [13]: solubility was determined. Format: physicochemical. The method in brief: (§1)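 Excess solid removed by filtration. The saturated solution was diluted and drug concentration measured by UV spectrophotometry.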
Data set [14] in a line: Pharmacokinetic parameter was evaluated which is represented as AUC when administered 5 mg/kg intravenously; range (2.1-2.3). Format: ADME, organism-based. Further details: dose 5 mg/kg, route intravenous. The settings on record: in vivo, iv.
Data set [15] in a line: Pharmacokinetic parameter was evaluated which is represented as Vbeta; range (0.9-6). Format: ADME.
A short description of data set [16]: Mean Cmax in rats after 5 mg/kg oral dose, range (0.17-0.20). Format: ADME, organism-based. Further details: dose 5 mg/kg, route oral. The settings on record: rat, in vivo.
The target in data set [17] is T1, Intercellular adhesion molecule (ICAM-1), Integrin alpha-L/beta-2. The data set can be described thus: Inhibition of JY-8 cell adhesion via leukocyte function associated antigen 1 (LFA-1) to ICAM-1, range (30-60). Type of data set: cell-based.
Data set [18] is described as follows: Pharmacokinetic parameter was evaluated after oral administration of 5 mg/kg; range (0.2-1). Particulars: in vivo. Type of data set: ADME, organism-based. The arrangement: dose 5 mg/kg, route oral.
A short description of data set [19]: Pharmacokinetic parameter was evaluated which is represented as AUC when administered 5 mg/Kg orally; range (0.19-0.35). Format: ADME. The settings on record: in vivo, po.
Data set [20] in a line: Bioavailability was evaluated after oral administration of 5 mg/kg; range (8.7-15.8). Format: ADME, organism-based. The settings on record: eutheria, in vivo.
Data set [21] in a line: Half life when administered intravenously; range (0.3-1.79). Type of data set: ADME, organism-based. The settings on record: in vivo, iv.
Data set [22] can be described thus: Half life when administered 5 mg/kg orally; range (0.99-1.14). The settings on record: in vivo, po. Further details: dose 5 mg/kg. Format: ADME, organism-based.
Data set [23] deals with T1, Intercellular adhesion molecule (ICAM-1), Integrin alpha-L/beta-2. The data set can be described thus: Inhibition of JY-8 cell adhesion via leukocyte function associated antigen 1 (LFA-1) to ICAM-1, range (320-350). Format: cell-based.
Data set [24] has the same target. The data set can be described thus: Inhibition of JY-8 cell adhesion via leukocyte function associated antigen 1 (LFA-1) to ICAM-1, range (100-110). Type of data set: cell-based.
Data set [25] has the same target. The source holds these as a separate data set.
Data set [26] is described as follows: Half life was determined after intravenous administration. Format: ADME, organism-based. Particulars: in vivo.
A short description of data set [27]: AUC(area under curve) was determined after intravenous administration in rats. Particulars: rat, plasma. Type of data set: ADME, organism-based.
For the next data set, the species on record is Rattus norvegicus. The data set can be described thus: Pharmacokinetic parameter was evaluated in rats which is represented as Vbeta. Format: ADME, organism-based. The settings on record: in vivo.
Data set [28] is described as follows: solubility in rats. Type of data set: ADME. Summed up: as §1
A short description of data set [29]: Bioavailability was evaluated in rats. Type of data set: ADME, organism-based. Particulars: rat, in vivo.

For `CCn1ccc2cccc(Sc3ccc(/C=C/C(=O)N4CCN(C(C)=O)CC4)cc3Cl)c21`, the pIC50 in [1] was 6.89.
`Nc1ccc(Sc2ccc3ccccc3c2Cl)c(Cl)c1`: in data set [2], the pIC50 is 5.64. In addition, in data set [3], the negative logarithm of the Kd (pKd) is over 4.70.
With `c1ccc2c(c1)OCCO2`, the pKd in data set [4] was 2.00.
As for `CC(=O)N1CCN(C(=O)/C=C/c2ccc(Sc3ccc4c(c3)OCO4)c(Cl)c2)CC1`, the pIC50 in [5] is 6.92.
`CC(=O)N1CCN(C(=O)/C=C/c2ccc(Sc3ccc4[nH]cc(CN(C)C)c4c3)c(Cl)c2)CC1` showed a pIC50 in [6] of 6.38.
Consider `CC(=O)N1CCN(C(=O)/C=C/c2ccc(Sc3cccc4ccn(C)c34)c(Cl)c2)CC1`, for which the pIC50 in data set [2] was 7.15.
In [2], `CC(=O)N1CCN(C(=O)/C=C/c2ccc(Sc3ccc4c(c3)OCC(C(=O)N(C)C)O4)c(Cl)c2)CC1` (stereo unspecified) had a pIC50 of 6.29.
In data set [2], `CC(=O)N1CCN(C(=O)/C=C/c2ccc(Sc3ccc4c(c3)OCC(CO)O4)c(Cl)c2)CC1` (stereo unspecified) showed a pIC50 of 7.70.
Take `CCOc1c(Sc2ccc(/C=C/C(=O)N3CCN(C(C)=O)CC3)cc2Cl)cc(Cl)c2cccnc12`: in [2], the pIC50 is 6.24.
In the case of `CC(=O)N1CCN(C(=O)/C=C/c2ccc(Sc3ccc4c(ccn4C)c3)c(Cl)c2)CC1`, the pIC50 in data set [2] was 7.70.
On to `CCOc1c(Sc2ccc(/C=C/C(=O)N3CCN(C(C)=O)CC3)cc2Cl)ccc2c1OCCO2`, for which the pIC50 in [7] is 7.00.
`Cn1ccc2ccccc21` gave a pKd in data set [4] of 2.85.
In data set [8], `CC(=O)N1CCN(C(=O)/C=C/c2ccc(Sc3ccc4[nH]ccc4c3)c(Cl)c2)CC1` had a pIC50 of 7.70. In addition, the Tmax in [9] worked out at 360 min. For the same compound, the peak level in data set [10] (Cmax) was 600 ng/mL. In addition, the half-life in [11] was 282 min. The same compound had an AUC in [12] of 5800 ng·h/mL. In [13], this compound came in with a solubility of 0.8 µg/mL (≈ 1.82 µM).
Take `CC(=O)N1CCN(C(=O)/C=C/c2ccc(Sc3ccc4c(c3)OCCO4)c(Cl)c2)CC1`: the figures for the AUC in [14] and in data set [19] were 2200 ng·h/mL and 280 ng·h/mL, respectively. The compound also had a Vbeta in data set [15] of 3 kg⁻¹. In addition, the Cmax in [16] is 190 ng/mL. The compound also showed a pIC50 in [17] of 7.40. For the same compound, the Tmax in data set [18] was 30 min. This compound also returned a bioavailability in data set [20] of 12.4%. For the same compound, the values for the half-life in [21] and in data set [22] were 33 min and 66 min, respectively. The solubility in data set [13] turned out to be 4.1 µg/mL (≈ 8.93 µM).
`CC(=O)N1CCN(C(=O)/C=C/c2ccc(Sc3ccc4c(ccn4CC(=O)O)c3)c(Cl)c2)CC1` gave a pIC50 in data set [23] of 6.48.
As to `CCn1cc(CN(C)C)c2cccc(Sc3ccc(/C=C/C(=O)N4CCN(C(C)=O)CC4)cc3Cl)c21`, the negative-log IC50 (pIC50) in [24] was 7.00.
Turning to `CC(=O)N1CCN(C(=O)/C=C/c2ccc(Sc3ccc4c(c3)OCC(C(=O)O)O4)c(Cl)c2)CC1` (stereo unspecified), in data set [2], the pIC50 is 5.92.
With `CC(=O)N1CCN(C(=O)/C=C/c2ccc(Sc3cc4[nH]c(O)nc4cc3Cl)c(Cl)c2)CC1`, in [25], the negative-log IC50 (pIC50) is 6.10.
In the case of `CC(=O)N1CCN(C(=O)/C=C/c2ccc(Sc3ccc4cc[nH]c4c3)c(Cl)c2)CC1`, the pIC50 in data set [2] was 6.82.
With `COCCn1ccc2cc(Sc3ccc(/C=C/C(=O)N4CCN(C(C)=O)CC4)cc3Cl)ccc21`, in data set [17], the pIC50 is 7.22.
Take `CC(=O)N1CCN(C(=O)/C=C/c2ccc(Sc3ccccc3C(C)C)c([N+](=O)[O-])c2)CC1` [A-286982]: in [26], the half-life is 24 min. The compound also returned an AUC in data set [27] of 1900 ng·h/mL. This compound showed a Vbeta in the data set listed under Rattus norvegicus of 2 kg⁻¹. Besides, the concentration in solution in [28] (solubility) came to 0.9 µg/mL (≈ 1.98 µM). The compound further gave a bioavailability in data set [29] of 0%.
Regarding `c1ccc2nsnc2c1` [BENZO[1,2,5]THIADIAZOLE], the pKd in [4] is 2.10.
